Source: ChEMBL document CHEMBL4229470, “Synthetic molecules for disruption of the MYC protein-protein interface” (Bioorg Med Chem, 2018)
Values after ≈ are worked out from the molar mass of the structure shown. Active and inactive are the calls of the source. The calls are words filed in the database; no cut-off is given here.

Experiments:
[1] = biological target: Myc proto-oncogene protein (Homo sapiens) (UniProt P01106); assay: Binding affinity to His-tagged Myc (unknown origin) expressed in Escherichia coli BL21 at 10 uM by Bio-FET analysis relative to KJ-Pyr-9
Sequence of Myc proto-oncogene protein (Homo sapiens) (P01106 whole entry): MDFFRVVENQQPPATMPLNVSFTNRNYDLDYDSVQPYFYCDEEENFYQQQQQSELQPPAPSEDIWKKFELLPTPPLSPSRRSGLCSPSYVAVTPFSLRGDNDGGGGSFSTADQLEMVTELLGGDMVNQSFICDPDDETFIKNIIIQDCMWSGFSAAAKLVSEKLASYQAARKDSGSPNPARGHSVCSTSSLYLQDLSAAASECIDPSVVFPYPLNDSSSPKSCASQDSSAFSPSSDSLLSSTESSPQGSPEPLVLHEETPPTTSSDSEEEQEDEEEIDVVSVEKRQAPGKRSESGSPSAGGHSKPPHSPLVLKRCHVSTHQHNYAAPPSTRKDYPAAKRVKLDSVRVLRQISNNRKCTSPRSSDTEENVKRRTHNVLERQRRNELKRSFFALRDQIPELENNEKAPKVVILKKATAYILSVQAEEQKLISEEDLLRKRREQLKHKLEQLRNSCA
Summary of the method: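 His-tagged MYC bHLH construct immobilized on a Bio-FET chip. Compounds at 10 μM in 3% DMSO in MES buffer; chip response at 10 μM normalized to a 10 μM reference ligand (saturating, maximal signal) run on each chip.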

[2] = biological target: Protein max (Homo sapiens) (UniProt P61244); assay: Binding affinity to His-tagged dimeric Max (unknown origin) expressed in Escherichia coli BL21 at 10 uM by Bio-FET analysis
Sequence of Protein max (Homo sapiens) (P61244 whole entry): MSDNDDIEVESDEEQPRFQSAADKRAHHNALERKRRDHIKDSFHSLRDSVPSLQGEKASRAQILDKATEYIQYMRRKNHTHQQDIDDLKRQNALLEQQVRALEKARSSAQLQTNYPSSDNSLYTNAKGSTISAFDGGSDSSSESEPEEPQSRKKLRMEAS
Summary of the method: (§1)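 Bio-FET chip screening at 10 μM against monomeric MAX (mMAX), MYC-MAX and MAX-MAX dimers. Heterodimers stabilized by a disulfide through a C-terminal cysteine introduced into the MYC bHLH and MAX constructs.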

[3] = Solubility in pH 6 MES buffer by dynamic light scattering assay; assay type: physicochemical
Summary of the method: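 Dynamic light scattering in MES, pH 6.0, with <0.1% DMSO.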

c-Myc/Max (Homo sapiens) [4] = biological target: T1, c-Myc/Max (Homo sapiens) (UniProt P01106+P61244); assay: Binding affinity to His-tagged Myc/Max (unknown origin) expressed in Escherichia coli BL21 at 10 uM by Bio-FET analysis; summary of the method: as §1
dsDNA = assay: Binding affinity to biotin-labeled EBOX dsDNA (unknown origin) at 10 uM measured over 2.5 mins by SPR analysis; assay type: nucleic-acid assay
Summary of the method: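 SPR check of compound alone flowed over the DNA surface, without protein.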

c-Myc/Max (Homo sapiens) [5] = biological target: T1, c-Myc/Max (Homo sapiens); assay: Inhibition of biotin-labeled EBOX dsDNA binding to Myc-Max (unknown origin) at 10 uM preincubated for 15 mins followed by test compound-protein mixture addition to biotin-labeled EBOX dsDNA immobilized chip measured over 2.5 mins by SPR analysis; assay type: protein-complex assay
Summary of the method: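 SPR. Disulfide-stabilized MYC-MAX dimer incubated with compound at 10 μM, then flowed over a DNA chip surface; sensorgram perturbation compared with vehicle control.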

[6] = biological target: Protein max (Homo sapiens) (UniProt P61244); assay: Binding affinity to His-tagged monomeric Max (unknown origin) expressed in Escherichia coli BL21 at 10 uM by Bio-FET analysis; summary of the method: as §1
[7] = MRT in C57Bl6 mouse at 10 mg/kg, iv by LC-MS analysis; assay type: ADME, organism-based; details: in vivo
Summary of the method: (§2)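 Pharmacokinetic parameters determined in C57Bl6 mice.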

[8] = Drug metabolism in rat liver microsomes assessed as oxidized furan ion formation by measuring parent compound remaining at 5 uM after 15 mins by LC-MS analysis; assay type: ADME, microsome; details: 0.25 h
Summary of the method: (§3)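 Compounds incubated with rat liver microsomes at 37 °C for the indicated times; mass analysis monitoring the oxidized furan ion; recovery calculated from the AUC of the extracted ion.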

[9] = Drug metabolism in rat liver microsomes assessed as oxidized furan ion formation by measuring parent compound remaining at 5 uM after 45 mins by LC-MS analysis; assay type: ADME, microsome; details: 0.75 h; summary of the method: as §3
[10] = Clearance in C57Bl6 mouse at 10 mg/kg, iv by LC-MS analysis; assay type: ADME, organism-based; details: in vivo; summary of the method: as §2
Mus musculus = assay: AUMC (0 to infinity) in C57Bl6 mouse at 10 mg/kg, iv by LC-MS analysis; assay type: ADME, organism-based; details: in vivo; summary of the method: as §2
[11] = Drug metabolism in rat liver microsomes assessed as oxidized furan ion formation by measuring parent compound remaining at 5 uM after 25 mins by LC-MS analysis; assay type: ADME, microsome; summary of the method: as §3
[12] = AUC (0 to infinity) in C57Bl6 mouse at 10 mg/kg, iv by LC-MS analysis; assay type: ADME, organism-based; set-up: dose 10 mg/kg, route intravenous, time infinity; details: in vivo; summary of the method: as §2
[13] = Drug metabolism in rat liver microsomes assessed as oxidized furan ion formation by measuring parent compound remaining at 5 uM after 7 mins by LC-MS analysis; assay type: ADME, microsome; summary of the method: as §3
[14] = Drug metabolism in rat liver microsomes assessed as oxidized furan ion formation by measuring parent compound remaining at 5 uM after 3 mins by LC-MS analysis; assay type: ADME, microsome; details: 0.05 h; summary of the method: as §3
[15] = Terminal half life in C57Bl6 mouse at 10 mg/kg, iv by LC-MS analysis; assay type: ADME, organism-based; details: in vivo, read-out: beta t1/2 (converted); summary of the method: as §2
[16] = Clearance in rat at 1 mg/kg, iv; assay type: ADME, organism-based; details: in vivo
[17] = MRT in rat at 1 mg/kg, iv; assay type: ADME, organism-based; details: in vivo
Rattus norvegicus = assay: AUMC (0 to infinity) in rat at 1 mg/kg, iv; assay type: ADME, organism-based; details: in vivo
[18] = Volume of distribution at steady state in C57Bl6 mouse at 10 mg/kg, iv by LC-MS analysis; assay type: ADME, organism-based; details: in vivo; summary of the method: as §2
[19] = AUC (0 to infinity) in rat at 1 mg/kg, iv; assay type: ADME, organism-based; set-up: dose 1 mg/kg, time infinity, route intravenous; details: in vivo
[20] = Terminal half life in rat at 1 mg/kg, iv; assay type: ADME, organism-based; details: in vivo, read-out: beta t1/2 (converted)

Row | SMILES | Activity [1] [%] | Activity [2] | solubility [3] [µM] | Activity (c-Myc/Max (Homo sapiens) [4]) | Activity (dsDNA) | inhibition (c-Myc/Max (Homo sapiens) [5]) | Activity [6] | other results
1 | N#Cc1ccc(-c2cc(-c3ccc(C(N)=O)cc3)cc(-c3ccco3)n2)cc1 | 106 | inactive | 10 (≈ 3.65 µg/mL) | inactive | inactive | Active | inactive | 
2 | NC(=O)c1ccc(-c2cc(-c3ccc(-c4nccs4)cc3)nc(-c3ccco3)c2)cc1 | 97 | inactive |  | inactive | inactive | Active | inactive | MRT [7]: 4.3 h; Stability [8]: 74.39%; Stability [9]: 62.23%; clearance [10]: 3.8 mL/min/kg; AUMC (Mus musculus): 190000 ng·h/mL; Stability [11]: 67.5%; AUC(0-inf) [12]: 44000 ng·h/mL; Stability [13]: 80.8%; Stability [14]: 84.31%
3 | COc1ccc(-c2cc(-c3ccc(C(N)=O)cc3)nc(-c3ccccc3)n2)cc1 | 0 | inactive | < 1 | inactive | inactive | inactive | inactive | 
4 | N#Cc1ccc(-c2cc(-c3ccc(C(N)=O)cc3)nc(-c3ccco3)n2)cc1 | 66 | inactive | 8 (≈ 2.93 µg/mL) | inactive | inactive | Active | inactive | 
5 | N#Cc1ccc(-c2cc(-c3ccc(C(N)=O)cc3)cc(-c3cnco3)n2)cc1 | 0 | inactive | 250 (≈ 91.6 µg/mL) | inactive | inactive | inactive | inactive | 
6 | N#Cc1ccc(-c2cc(-c3ccc(C(N)=O)cc3)cc(-c3cccc(F)c3)n2)cc1 | 0 | inactive | 2 (≈ 0.787 µg/mL) | inactive | inactive | inactive | inactive | 
7 | N#Cc1ccc(-c2cc(-c3ccc(-c4nnn[nH]4)cc3)cc(-c3ccco3)n2)cc1 | 92 | inactive | 18 (≈ 7.03 µg/mL) | inactive | inactive | Active | inactive | 
8 | NC(=O)c1ccc(-c2cc(-c3ccc([N+](=O)[O-])cc3)nc(-c3ccco3)c2)cc1 |  | inactive | 8 (≈ 3.08 µg/mL) |  | inactive |  | inactive | MRT [7]: 0.94 h; Stability [8]: 25.88%; Stability [9]: 22%; clearance [10]: 115 mL/min/kg; AUMC (Mus musculus): 1360 ng·h/mL; half-life [15]: 1 h; clearance [16]: 65 mL/min/kg; Stability [11]: 20.91%; AUC(0-inf) [12]: 1450 ng·h/mL; MRT [17]: 1.7 h; AUMC (Rattus norvegicus): 427 ng·h/mL; Stability [13]: 31.47%; Vd [18]: 6.44 L/kg; AUC(0-inf) [19]: 258 ng·h/mL; Stability [14]: 49.69%; half-life [20]: 1.6 h
9 | N#Cc1ccc(-c2cc(-c3ccc(C(N)=O)cc3)nc(-c3cc[n+]([O-])cc3)n2)cc1 | 0 | inactive | 25 (≈ 9.84 µg/mL) | inactive | inactive | inactive | inactive | 
10 | Cn1ccnc1-c1cc(-c2ccc(C(N)=O)cc2)cc(-c2ccc(C#N)cc2)n1 | 41 | inactive | 8 (≈ 3.04 µg/mL) | inactive | inactive | Active | inactive | 
11 | N#Cc1ccc(-c2cc(-c3ccc(C(=O)NN)cc3)cc(-c3ccco3)n2)cc1 | 0 | inactive | 500 (≈ 190 µg/mL) | inactive | inactive | inactive | inactive | 
12 | N#Cc1ccc(-c2cc(-c3ccc(C(N)=O)cc3)cc(-c3cncs3)n2)cc1 | 79 | inactive | 64 (≈ 24.5 µg/mL) | inactive | inactive | Active | inactive | 
13 | NC(=O)c1ccc(-c2cc(-c3ccc(-c4cnco4)cc3)nc(-c3ccco3)c2)cc1 | 154 | inactive | 15 (≈ 6.11 µg/mL) | inactive | inactive | Active | inactive | 
14 | c1coc(-c2cc(-c3nccs3)cc(-c3ccc(-c4nccs4)cc3)n2)c1 | 188 | inactive | < 1 | inactive | inactive | Active | inactive | 
15 | Cn1nncc1-c1cc(-c2ccc(C(N)=O)cc2)cc(-c2ccc(C#N)cc2)n1 | 55 | inactive | 32 (≈ 12.2 µg/mL) | inactive | inactive | Active | inactive | 
16 | CS(=O)(=O)NC(=O)c1ccc(-c2cc(-c3ccc(C#N)cc3)nc(-c3ccco3)c2)cc1 | 76 | inactive | 32 (≈ 14.2 µg/mL) | inactive | inactive | Active | inactive | 
17 | CNC(=O)c1ccc(-c2cc(-c3ccc(C#N)cc3)nc(-c3ccco3)c2)cc1 | 3.2 | inactive | 25 (≈ 9.49 µg/mL) | inactive | inactive | Active | inactive | 
